What was measured:
Cavia porcellus = species on record: Cavia porcellus; assay: Inverse agonist activity at alpha-1 receptor in guinea pig thoracic aorta assessed as inhibition of calcium-induced increase in resting tension at 10 nM relative to control; assay type: tissue-based
How it was run: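 Guinea pig thoracic aortic strips in Krebs at 37 °C, equilibrated 1 h at 1 g tension, then given (−)-noradrenaline 1 μM. Internal Ca²⁺ stores were depleted by repeated agonist in Ca²⁺-free Krebs with 0.1 mM EDTA. After 30 min with antagonist at 10 nM, 1.8 mM Ca²⁺ was added. Read-out: % decrease of Ca²⁺-induced increase in resting tension versus no-agent reference.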

[1] = target: T1, Adrenergic receptor alpha-2 (Rattus norvegicus, UniProt P22086+P19328+P22909); assay: Antagonist activity at alpha-2 adrenoreceptor in Sprague-Dawley rat prostatic vas deferens assessed as reversal of clonidine-inhibited twitch responses of field-stimulated prostatic portion of vas deferens after 30 mins by Schild plot analysis; assay type: tissue-based
T1 sequence (P22086 whole entry): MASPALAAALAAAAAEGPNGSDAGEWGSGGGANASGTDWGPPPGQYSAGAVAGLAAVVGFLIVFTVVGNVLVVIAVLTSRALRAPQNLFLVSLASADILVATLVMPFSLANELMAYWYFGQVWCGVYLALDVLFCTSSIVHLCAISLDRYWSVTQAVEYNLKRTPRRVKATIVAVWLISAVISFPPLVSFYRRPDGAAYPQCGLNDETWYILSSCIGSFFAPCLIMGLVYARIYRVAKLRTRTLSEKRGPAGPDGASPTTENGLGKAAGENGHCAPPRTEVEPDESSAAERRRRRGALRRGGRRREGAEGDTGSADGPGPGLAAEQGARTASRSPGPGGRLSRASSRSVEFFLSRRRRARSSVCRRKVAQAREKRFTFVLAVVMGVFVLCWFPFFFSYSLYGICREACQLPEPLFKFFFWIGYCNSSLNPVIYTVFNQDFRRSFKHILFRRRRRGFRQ
T1 sequence (P19328 whole entry): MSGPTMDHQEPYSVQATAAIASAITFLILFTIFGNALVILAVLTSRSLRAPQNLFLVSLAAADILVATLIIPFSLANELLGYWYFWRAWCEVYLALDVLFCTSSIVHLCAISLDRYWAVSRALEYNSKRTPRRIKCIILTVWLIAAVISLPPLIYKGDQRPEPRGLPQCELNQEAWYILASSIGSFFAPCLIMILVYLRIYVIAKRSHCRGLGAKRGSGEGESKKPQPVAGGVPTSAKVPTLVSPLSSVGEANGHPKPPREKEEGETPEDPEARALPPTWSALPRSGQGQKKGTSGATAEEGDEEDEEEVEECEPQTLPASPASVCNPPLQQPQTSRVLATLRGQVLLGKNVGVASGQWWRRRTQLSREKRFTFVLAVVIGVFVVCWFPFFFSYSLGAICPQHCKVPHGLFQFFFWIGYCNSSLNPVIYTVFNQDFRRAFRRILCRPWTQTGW
T1 sequence (P22909 whole entry): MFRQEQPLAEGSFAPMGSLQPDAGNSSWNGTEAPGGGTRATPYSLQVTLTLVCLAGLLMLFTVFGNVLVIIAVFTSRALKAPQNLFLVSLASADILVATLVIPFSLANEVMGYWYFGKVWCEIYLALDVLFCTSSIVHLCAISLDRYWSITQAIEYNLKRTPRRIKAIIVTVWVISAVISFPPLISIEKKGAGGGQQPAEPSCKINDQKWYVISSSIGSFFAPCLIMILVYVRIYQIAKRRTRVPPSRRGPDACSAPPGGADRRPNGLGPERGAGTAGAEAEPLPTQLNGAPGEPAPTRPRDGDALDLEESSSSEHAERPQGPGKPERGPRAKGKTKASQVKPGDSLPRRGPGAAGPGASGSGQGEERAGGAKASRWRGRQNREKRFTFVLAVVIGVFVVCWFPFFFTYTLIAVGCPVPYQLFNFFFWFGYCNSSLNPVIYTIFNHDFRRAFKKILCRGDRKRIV
How it was run: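 Prostatic vas deferens in bath with propranolol 1 μM and desipramine 0.01 μM throughout. A cumulative clonidine control curve was run, then a second curve after 30 min antagonist equilibration. pA₂ from Schild plot of log(DR−1) vs log[antagonist], at least three antagonist concentrations, 3−5 repeats each.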

[2] = target: T2, Alpha-1A adrenergic receptor (Rattus norvegicus, UniProt P43140); assay: Antagonist activity at alpha-1A adrenoreceptor in Sprague-Dawley rat prostatic vas deferens assessed as inhibition of noradrenaline-induced tissue contraction after 30 mins by Schild plot analysis; details: read-out: pA2 (converted)
T2 sequence (P43140 whole entry): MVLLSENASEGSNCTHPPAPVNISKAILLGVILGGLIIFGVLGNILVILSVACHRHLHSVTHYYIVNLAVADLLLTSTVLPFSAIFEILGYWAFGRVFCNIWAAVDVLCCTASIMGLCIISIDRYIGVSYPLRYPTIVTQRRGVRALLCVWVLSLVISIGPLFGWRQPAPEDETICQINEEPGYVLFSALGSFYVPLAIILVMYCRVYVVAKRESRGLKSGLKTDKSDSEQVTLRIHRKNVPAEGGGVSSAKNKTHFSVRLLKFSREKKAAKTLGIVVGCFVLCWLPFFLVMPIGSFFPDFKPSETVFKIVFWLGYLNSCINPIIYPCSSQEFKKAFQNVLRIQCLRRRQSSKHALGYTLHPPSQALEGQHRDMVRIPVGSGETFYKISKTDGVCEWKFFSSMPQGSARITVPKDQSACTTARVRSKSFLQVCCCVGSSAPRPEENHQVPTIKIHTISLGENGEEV
How it was run: (§1)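 Cumulative isotonic (−)-noradrenaline curves were run at 30 min intervals, the first discarded and the second taken as control, then a third after 30 min with antagonist. pA₂ from Schild plot, at least three antagonist concentrations, each tested 3−5 times.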

[3] = target: T2, Alpha-1A adrenergic receptor; assay: Antagonist activity at alpha-1A adrenoreceptor in Sprague-Dawley rat prostate assessed as inhibition of noradrenaline-induced tissue contraction after 30 mins by Schild plot analysis; set-up: species or system Prostate gland; details: read-out: pA2 (converted)
How it was run: as §1, with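 “Isolated prostatic portion of vas deferens from 200−250 g rats, in gassed (95% O₂/5% CO₂) physiological salt solution at pH 7.4 with desipramine 0.01 μM. Cumulative” for “Cumulative”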

| pA2 [1] | Kb [2] [nM] | Kb [3] [nM] | SMILES | inhibition (Cavia porcellus) [%] |
| --- | --- | --- | --- | --- |
| 6.05 | 9.33 | 3.63 | COc1ccc2c(c1OCCNC[C@H]1COc3ccccc3O1)NCC2.Cl.Cl | 100 |
| 6.55 | 5.5 | 1.95 | COc1ccc2ccoc2c1OCCNC[C@H]1COc2ccccc2O1.Cl | 0 |
| 6.63 | 33.9 | 13.2 | COc1ccc2c(c1OCCNC[C@H]1COc3ccccc3O1)OCC2.Cl | 0 |
| 6.09 | 4.9 | 13.2 | COc1ccc2cc[nH]c2c1OCCNC[C@H]1COc2ccccc2O1 | 25 |

From ChEMBL document CHEMBL2417545, “6-methoxy-7-benzofuranoxy and 6-methoxy-7-indolyloxy analogues of 2-[2-(2,6-Dimethoxyphenoxy)ethyl]aminomethyl-1,4-benzodioxane (WB4101):1 discovery of a potent and selective α1D-adrenoceptor antagonist” (J Med Chem, 2013)
